Experimental data reported in publication PMC4515784 (Journal of Medicinal Chemistry, 2015).

Tests used:
[1] = Reversed-phase HPLC relative lipophilicity; format: physicochemical; settings: C-18 column, 45% MeOH/CH3CN (1:1) and 55% water with Et3N and HOAc, 3.0 mL/min
How it was run: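 Waters C-18 Nova-Pak column (8 × 100 mm, 6 μm, radial compression). Organic phase MeOH/CH3CN 1:1 v/v; aqueous phase contained Et3N (2.1% v/v) and HOAc (2.8% v/v). Isocratic 45% organic/55% aqueous at 3.0 mL/min, with one analogue run at 42%/58%. Retention time and k′ recorded for radioiodinated products, matched to nonradioactive standards by coelution.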

HA-hSERT = HA-hSERT (Homo sapiens, UniProt P31645); assay: hSERT photoaffinity labeling in HA-hSERT LLCPK1 cells; format: binding
hSERT = hSERT (Homo sapiens, UniProt P31645); format: cell-based
hSERT, sequence (P31645 whole entry): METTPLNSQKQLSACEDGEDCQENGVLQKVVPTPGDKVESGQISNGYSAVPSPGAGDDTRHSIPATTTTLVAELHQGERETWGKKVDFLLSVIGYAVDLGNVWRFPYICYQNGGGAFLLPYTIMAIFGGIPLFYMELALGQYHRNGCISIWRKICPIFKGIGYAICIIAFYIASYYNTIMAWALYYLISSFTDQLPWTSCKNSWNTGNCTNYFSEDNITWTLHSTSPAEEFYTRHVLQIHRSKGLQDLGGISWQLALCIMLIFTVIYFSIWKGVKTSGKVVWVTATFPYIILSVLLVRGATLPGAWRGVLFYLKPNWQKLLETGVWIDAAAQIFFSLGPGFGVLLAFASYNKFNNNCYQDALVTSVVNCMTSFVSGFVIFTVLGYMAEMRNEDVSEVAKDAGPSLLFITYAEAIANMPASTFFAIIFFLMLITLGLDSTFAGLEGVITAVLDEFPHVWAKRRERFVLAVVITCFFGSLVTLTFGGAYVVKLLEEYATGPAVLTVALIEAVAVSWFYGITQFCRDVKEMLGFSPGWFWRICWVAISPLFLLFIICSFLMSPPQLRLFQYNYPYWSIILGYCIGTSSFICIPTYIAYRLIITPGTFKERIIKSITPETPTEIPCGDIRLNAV

HA-hSERT, sequence (P31645 whole entry): as above

CN(CCC[C@@]1(c2ccc(F)cc2)OCc2cc(C#N)ccc21)CCc1ccc(N=[N+]=[N-])c([125I])c1 [[^125I]15, (S)-1-(3-((4-Azido-3-[^125I]-iodophenethyl)(methyl)amino)propyl)-1-(4-fluorophenyl)-1,3-dihydroisobenzofuran-5-carbonitrile]
Capacity factor k′ (relative lipophilicity) [1]: 18.3
Irreversible (covalent) labeling of hSERT upon photoactivation (HA-hSERT): covalently label

CN(C)CCC[C@@]1(c2ccc(F)cc2)OCc2cc(CNC(=O)CCc3ccc(N=[N+]=[N-])c([125I])c3)ccc21 [[^125I]22, (S)-3-(4-Azido-3-[^125I]-iodophenyl)-N-((1-(3-(dimethylamino)propyl)-1-(4-fluorophenyl)-1,3-dihydroisobenzofuran-5-yl)methyl)propanamide]
Capacity factor k′ (relative lipophilicity) [1]: 10.4
Effect of (S)-citalopram preincubation on irreversible hSERT labeling (in words) (HA-hSERT): completely eliminated
Irreversible (covalent) labeling of hSERT upon photoactivation (HA-hSERT): covalently label

CN(C)CCC[C@@]1(c2ccc(F)cc2)OCc2cc(CNC(=O)c3ccc(N=[N+]=[N-])c([125I])c3)ccc21 [[^125I]26, (S)-4-Azido-N-((1-(3-(dimethylamino)propyl)-1-(4-fluorophenyl)-1,3-dihydroisobenzofuran-5-yl)methyl)-3-[^125I]-iodobenzamide]
Capacity factor k′ (relative lipophilicity) [1]: 10.6
Effect of (S)-citalopram preincubation on irreversible hSERT labeling (in words) (HA-hSERT): completely eliminated
Irreversible (covalent) labeling of hSERT upon photoactivation (HA-hSERT): covalently label

CN(CCC[C@@]1(c2ccc(F)cc2)OCc2cc(C#N)ccc21)CCc1ccc(N=[N+]=[N-])c(I)c1 [compound 15, (S)-1-(3-((4-Azido-3-iodophenethyl)(methyl)amino)propyl)-1-(4-fluorophenyl)-1,3-dihydroisobenzofuran-5-carbonitrile]
Reduction in WT hSERT affinity compared to (S)-citalopram (hSERT): 100 fold

CN(C)CCC[C@@]1(c2ccc(F)cc2)OCc2cc(CNC(=O)CCc3ccc(N=[N+]=[N-])c(I)c3)ccc21 [compound 22, (S)-3-(4-Azido-3-iodophenyl)-N-((1-(3-(dimethylamino)propyl)-1-(4-fluorophenyl)-1,3-dihydroisobenzofuran-5-yl)methyl)propanamide]
Reduction in WT hSERT affinity compared to (S)-citalopram (hSERT): 17 fold

CN(C)CCC[C@@]1(c2ccc(F)cc2)OCc2cc(CNC(=O)c3ccc(N=[N+]=[N-])c(I)c3)ccc21 [compound 26, (S)-4-Azido-N-((1-(3-(dimethylamino)propyl)-1-(4-fluorophenyl)-1,3-dihydroisobenzofuran-5-yl)methyl)-3-iodobenzamide]
Reduction in WT hSERT affinity compared to (S)-citalopram (hSERT): 11 fold
